Assays:
[1] = biological target: eIF4A1 (Homo sapiens, UniProt P60842); experiment: Fluorescence polarization; assay type: binding; details: for rank in screen for enhancing eIF4A1:poly r(AG)8 RNA binding: 10 µM rocaglate, >200 rocaglates of BU-CMD collection
[2] = test system: cap-dependent translation (FF); experiment: In vitro translation assay in Krebs-2 extracts; assay type: biochemical; details: Krebs-2 extracts programmed with mRNA
Procedure, shortened: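 Reporter mRNA added at 10 ng/µL final. Incubated with or without compound 60 min at 30 °C; firefly luciferase read. IC50 from 3–5 independent experiments (6 concentration points), nonlinear regression fit.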

[3] = test system: 80S ribosome assembly on (AG)10-FF/HCV/Ren mRNA; experiment: Ribosome binding; assay type: biochemical, rabbit; details: 500 nM compound, 100 nM eIF4A1, RRL, 600 µM cycloheximide
Procedure, shortened: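 32P-labeled (AG)10-FF/HCV/Ren mRNA preincubated with 100 nM eIF4A1 and 500 nM compound for 10 min at RT. Then added to rabbit reticulocyte lysate with 600 µM cycloheximide and incubated 10 min at 30 °C. Lysate sedimented on 10–30% glycerol gradients (SW40, 39,000 rpm, 3.5 h, 4 °C). Fractions collected and radioactivity measured by scintillation counting.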

[4] = test system: NIH/3T3 cells; experiment: Sulforhodamine B; assay type: cell-based; details: read-out: IC50 cytotoxicity against NIH/3T3 cells; 4 day compound exposure
[5] = test system: myr-Akt/Eµ-Myc lymphomas; experiment: Lymphoma chemosensitization study; assay type: in vivo, mice; details: CMLD012612 0.2 mg/kg IP daily for 5 days + doxorubicin 10 mg/kg on day 2
[6] = test system: HEK293 cells; experiment: [35S]-methionine labeling; assay type: cell-based; details: 1 h compound exposure; compared with CR-1–31-B and CMLD012073
[7] = test system: liver polysomes; experiment: Liver polysome profiling after intraperitoneal delivery; assay type: in vivo, mice; details: 3 h after intraperitoneal injection; 0.5 mg/kg CMLD012612, 0.2 mg/kg CR-1–31-B
[8] = test system: eIF4A1^em1JP cells
[9] = biological target: eIF4A2 (Homo sapiens, UniProt Q14240); experiment: Fluorescence polarization; assay type: binding; details: 10 µM CR-1–31-B, 10 nM FAM poly r(AG)8, 30 min RT
Sequence of eIF4A2 (Q14240 whole entry, species assumed): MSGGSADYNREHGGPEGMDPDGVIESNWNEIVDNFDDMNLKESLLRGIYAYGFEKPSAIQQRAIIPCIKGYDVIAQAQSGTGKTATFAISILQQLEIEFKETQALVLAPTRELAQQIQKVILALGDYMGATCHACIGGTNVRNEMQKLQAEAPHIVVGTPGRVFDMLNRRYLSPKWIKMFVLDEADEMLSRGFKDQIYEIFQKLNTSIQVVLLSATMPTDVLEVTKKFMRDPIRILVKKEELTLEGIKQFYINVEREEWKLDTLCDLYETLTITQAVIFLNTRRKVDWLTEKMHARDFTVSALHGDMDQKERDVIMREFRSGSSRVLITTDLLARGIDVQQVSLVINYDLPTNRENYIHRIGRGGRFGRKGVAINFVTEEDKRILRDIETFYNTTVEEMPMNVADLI
Procedure, shortened: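 His6-eIF4A2 expressed in E. coli BL21(DE3), purified by Ni-NTA then Q-Sepharose. Varied eIF4A2 concentrations mixed with 10 nM FAM-poly r(AG)8, plus DMSO vehicle or test compound. Equilibrated 30 min at RT, then polarization read. Change in FP expressed relative to DMSO control; n = 3 ± SEM.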

Sequence of eIF4A1 (P60842 whole entry, species assumed): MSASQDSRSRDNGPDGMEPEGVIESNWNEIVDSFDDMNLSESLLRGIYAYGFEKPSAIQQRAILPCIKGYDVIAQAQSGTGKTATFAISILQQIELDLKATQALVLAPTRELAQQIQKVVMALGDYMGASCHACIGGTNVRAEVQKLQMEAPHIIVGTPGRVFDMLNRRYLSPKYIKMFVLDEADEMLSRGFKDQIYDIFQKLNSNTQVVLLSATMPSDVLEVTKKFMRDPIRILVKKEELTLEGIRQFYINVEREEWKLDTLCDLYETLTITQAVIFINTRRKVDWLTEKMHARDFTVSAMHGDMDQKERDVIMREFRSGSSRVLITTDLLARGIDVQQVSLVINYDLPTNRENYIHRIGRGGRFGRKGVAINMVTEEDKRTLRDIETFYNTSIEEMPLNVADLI

| Structure (SMILES) | rank in screen for enhancing eIF4A1:poly r(AG)8 RNA binding [1] | assembly of the 80S ribosome on the mRNA [3] | IC50 [4] [nM] | suppression of liver polysomes [7] | other results |
| --- | --- | --- | --- | --- | --- |
| COC(=O)[C@@H]1[C@@H](c2ccccc2)[C@]2(c3ccc(OC)cc3)Oc3cc(OC)cc(OC)c3[C@@]23N=C(C2CC2)N[C@@]13O [CMLD012072] | Among the most potent | – | – | – | – |
| COC(=O)[C@@H]1[C@@H](c2ccccc2)[C@]2(c3ccc(OC)cc3)Oc3cc(OC)cc(OC)c3[C@@]23N=C(C)N[C@@]13O [CMLD012073] | Among the most potent | inhibited assembly of the 80S ribosome | 10 | – | potency at inhibiting cap-dependent translation (FF) relative to CR-1–31-B [2]: ~ 3 fold |
| COc1ccc([C@@]23Oc4cc(OC)cc(OC)c4[C@@]24NC(C)=NC4=C(C=O)[C@H]3c2ccccc2)cc1 [CMLD012607] | – | – | 454 | – | – |
| COc1ccc([C@@]23Oc4cc(OC)cc(OC)c4[C@@]24N=C(C)N[C@@]4(O)[C@H](C(=O)N(C)OC)[C@H]3c2ccccc2)cc1 [CMLD012612] | – | – | ~2 | effectively suppressed liver polysomes | duration of complete tumor loss (tumor-free survival) [5]: 15 to 16 days; synergy with doxorubicin [5]: effectively synergized; inhibition of cellular translation (35S-methionine incorporation) [6]: surpasses those of our previous lead compounds; cytotoxicity in eIF4A1^em1JP cells versus NIH/3T3 [8]: significantly blunted; resistance of eIF4A^em1jp cells relative to parental NIH/3T3 cells ([8]; 4 day compound exposure): at least 10 fold |
| CONC(=O)[C@H]1[C@@H](O)[C@@]2(O)c3c(OC)cc(OC)cc3O[C@@]2(c2ccc(OC)cc2)[C@@H]1c1ccccc1 [CR-1–31-B] | ranked highly | inhibited assembly of the 80S ribosome | ~8.5 | effectively suppressed liver polysomes | stimulation of eIF4A1 binding to poly rA(GAA)5 ([1]; 500 nM eIF4A1, 30 min, change in FP vs vehicle): preferentially stimulated; binding activity of eIF4A1 to poly r(AG)8 ([1]; 10 µM CR-1–31-B, 10 nM FAM poly r(AG)8, 30 min RT): enhanced; binding activity of eIF4A2 to poly r(AG)8 [9]: enhanced |
| CONC(=O)[C@H]1[C@@H](O)[C@@]2(O)c3c(OC)cc(OC)cc3O[C@@]2(c2ccc(Br)cc2)[C@@H]1c1ccccc1 [SDS-1–0-21] | ranked highly | – | – | – | – |
